Test [1] can be described thus: P. aeruginosa growth delay under iron chelation, dose response, whole organism, OD600, EDDHA, dry powder, set 7 (AID 624064). The following applies: P. aeruginosa growth with EDDHA, OD600, 24-30 h; at 120 µM (top of the series). The procedure, abridged: (§1)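 system = Pseudomonas aeruginosa whole cells, strain ATCC 15692 | amount = bacterial inoculum at final OD600 of 0.0000005 | buffer or medium = succinate M9 medium, pH 7.0, iron-limited with 2 µM EDDHA (final) | detection = OD600 absorbance | times = bacterial growth with compound for 24-30 h at 37 °C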

In test [2] the test system is P. aeruginosa growth with EDDHA, OD600, 24-30 h. The test is described as above. Put shortly:
as §1

Calls of active or inactive are those of the source.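 The calls were made as follows: active = fitted curve reaching 35% inhibition at both 405 and 600 nm absorbance, in duplicate, within twice the top valid dose; inactive = the rest, including signal rising instead of falling.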

As for `N#CC(c1ccc(Cl)cc1)c1ccccn1` (stereo not given), the activity change, negative = inhibition in test [1] was -30.8% (inactive).

Take `CCCCC(C#N)c1ccc(Cl)cn1` (stereo not given): the activity change, negative = inhibition in test [1] was -2.96% (inactive).

For `Clc1ccc(C(c2cccc(Cl)n2)c2nn[nH]n2)cc1` (stereo not given), the activity change, negative = inhibition in test [1] is 11.3% (inactive).

In the case of `COCCC(C#N)c1ccc(Cl)cc1` (stereo not given), the activity change, negative = inhibition in test [1] is -16.8% (inactive).

With `COCCOCCC(C#N)c1ccc(F)cc1` (stereo not given), in test [1], the activity change, negative = inhibition is -18.1% (inactive).

On to `N#CC1c2ccc(Cl)cc2CCc2cccnc21` (stereo not given), for which the activity change, negative = inhibition in test [1] was 31.2% (inactive).

For `CCCCC(C#N)c1ccccn1` (stereo not given), in test [1], the activity change, negative = inhibition is 11% (inactive).

Consider `CCCCC(C#N)c1ccc(Cl)cc1` (stereo not given), for which the activity change, negative = inhibition in test [1] was 13.2% (inactive).

For the compound `CCCCC(C#N)c1ccc(F)cc1` (stereo not given), the AC35 in test [2] is > 120 µM (inactive).

`CN(C)CCCC(C#N)c1ccc(Cl)cc1` (stereo not given): in test [1], the activity change, negative = inhibition is -12.9% (inactive).

As to `N#CC(c1ccc(F)cc1)c1cccc(Cl)n1` (stereo not given), the activity change, negative = inhibition in test [1] is -35.8% (inactive).

On to `COCCOCCC(C#N)c1ccc(Cl)cc1` (stereo not given), for which the activity change, negative = inhibition in test [1] was 2.11% (inactive).

For `N#CC(c1ccc(C(F)(F)F)c(Cl)n1)c1ccccc1OC(F)(F)F` (stereo not given), the activity change, negative = inhibition in test [1] was -8.43% (inactive).

`CN(C)CCCC(C#N)c1ccc(F)cc1` (stereo not given): the activity change, negative = inhibition in test [1] is -34.3% (inactive).

Take `CCCCC(C#N)c1ccc(F)cn1` (stereo not given): the activity change, negative = inhibition in test [1] was -4.82% (inactive).

Consider `COCCNC(C#N)c1ccc(Cl)cc1` (stereo not given), for which, in test [1], the activity change, negative = inhibition was -0.512% (inactive).

`N#CC(c1ccc(Cl)cc1)N1CCCC1` (stereo not given): the activity change, negative = inhibition in test [1] is -7.6% (inactive).

In the case of `COCCC(C#N)c1ccc(F)cc1` (stereo not given), in test [1], the activity change, negative = inhibition was -1.09% (inactive).

`N#Cc1cccc(C(C#N)c2ccc(F)cc2)n1` (stereo not given): the activity change, negative = inhibition in test [1] was -25.4% (inactive).

Regarding `CCCCC(c1ccc(Cl)cc1)c1nn[nH]n1` (stereo not given), the activity change, negative = inhibition in test [1] was -5.82% (inactive).

The values above are taken from PubChem BioAssay AID624064 (Broad Institute, 2012).
